We go through twelve compounds from ChEMBL document CHEMBL3046592, “Organophosphorus derivatives containing piperazine dithiosemicarbazones as chemotherapeutants against fungal pathogens of sugarcane” (2005).

Format in all cases: functional
Common to all, as to details: 168 h

Assay [1] relates to Colletotrichum falcatum. Put plainly: Fungicidal activity against Glomerella tucumanensis assessed as mycelial inhibition at 100 ppm at 28 +/- 2 degC measured after 7 days by food poison technique. In a few lines: (§1)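 Poisoned-food test on oatmeal agar. The compound was dissolved in 0.5 cm3 of solvent and mixed into the medium to give the stated ppm. Controls received the same amount of solvent only. A 5 mm mycelial disk, cut from the periphery of a 2-week-old culture, was placed at the plate centre. Plates were incubated 7 days at 28 ± 2 °C, in triplicate. Percent inhibition = (dc − dt)/dc × 100, using mean colony diameters of control (dc) and treatment (dt).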

Assay [2] deals with Fusarium oxysporum. Put plainly: Fungicidal activity against Fusarium oxysporum assessed as mycelial inhibition at 1000 ppm at 28 +/- 2 degC measured after 7 days by food poison technique. In a few lines:
as §1

The subject of assay [3] is Colletotrichum falcatum. Put plainly: Fungicidal activity against Glomerella tucumanensis assessed as mycelial inhibition at 10 ppm at 28 +/- 2 degC measured after 7 days by food poison technique. In a few lines:
as §1

Assay [4] has as its system Curvularia pallescens. Put plainly: Fungicidal activity against Cochliobolus pallescens assessed as mycelial inhibition at 10 ppm at 28 +/- 2 degC measured after 7 days by food poison technique. Put shortly:
as §1

Assay [5] relates to Curvularia pallescens. Put plainly: Fungicidal activity against Cochliobolus pallescens assessed as mycelial inhibition at 1000 ppm at 28 +/- 2 degC measured after 7 days by food poison technique. Put shortly: as §1
The test system of assay [6] is Colletotrichum falcatum. As to the kind of experiment: Fungicidal activity against Glomerella tucumanensis assessed as mycelial inhibition at 1000 ppm at 28 +/- 2 degC measured after 7 days by food poison technique. Put shortly: as §1
Assay [7] has as its system Fusarium oxysporum. Put plainly: Fungicidal activity against Fusarium oxysporum assessed as mycelial inhibition at 10 ppm at 28 +/- 2 degC measured after 7 days by food poison technique. In a few lines:
as §1

Assay [8] relates to Fusarium oxysporum. As to the kind of experiment: Fungicidal activity against Fusarium oxysporum assessed as mycelial inhibition at 100 ppm at 28 +/- 2 degC measured after 7 days by food poison technique. In a few lines:
as §1

For assay [9], the system named is Curvularia pallescens. As to the kind of experiment: Fungicidal activity against Cochliobolus pallescens assessed as mycelial inhibition at 100 ppm at 28 +/- 2 degC measured after 7 days by food poison technique. Put shortly:
as §1

In assay [10] the test system is Fusarium oxysporum. Put plainly: Fungicidal activity against Fusarium oxysporum assessed as mycelial inhibition at 28 +/- 2 degC measured after 7 days by food poison technique.
The subject of assay [11] is Curvularia pallescens. Put plainly: Fungicidal activity against Cochliobolus pallescens assessed as mycelial inhibition at 28 +/- 2 degC measured after 7 days by food poison technique.
For assay [12], the system named is Colletotrichum falcatum. Put plainly: Fungicidal activity against Glomerella tucumanensis assessed as mycelial inhibition at 28 +/- 2 degC measured after 7 days by food poison technique.

Values after ≈ are worked out from the molar mass of the structure shown.

In general, inhibition refers to how much of the control response was suppressed. Turning to `CCOP(=O)(OCC)S/C(=N\N=C\c1ccc([N+](=O)[O-])cc1)N1CCN(/C(=N\N=C\c2ccc([N+](=O)[O-])cc2)SP(=O)(OCC)OCC)CC1`, the inhibition at 100 ppm in the assay with Colletotrichum falcatum [1] turned out to be 40.8%; in the assay on Fusarium oxysporum [8], 40.2%; with Curvularia pallescens [9], 58.2%. Also, the inhibition at 1000 ppm with Fusarium oxysporum [2] stood at 62.6%; in the assay with Curvularia pallescens [5] it was 89.2%; in the assay on Colletotrichum falcatum [6], 65.2%. Further, the inhibition at 10 ppm in the assay on Colletotrichum falcatum [3] came to 25.8%; in the assay on Curvularia pallescens [4], 35.6%; in the assay with Fusarium oxysporum [7] it was 27.5%.

As for `S=C(N/N=C/c1ccccc1Cl)N1CCN(C(=S)N/N=C/c2ccccc2Cl)CC1`, the inhibition at 100 ppm came out at 30.8% in the assay with Colletotrichum falcatum [1], 42% with Fusarium oxysporum [8] and 47.3% in the assay with Curvularia pallescens [9]. Moreover, the inhibition at 1000 ppm in the assay with Fusarium oxysporum [2] is 69.2%; with Curvularia pallescens [5] it was 66.2%; with Colletotrichum falcatum [6] it was 60.3%. Further, the inhibition at 10 ppm came out at 21.2% with Colletotrichum falcatum [3], 27.4% in the assay with Curvularia pallescens [4] and 25.5% in the assay on Fusarium oxysporum [7].

With `CCOP(=O)(OCC)S/C(=N/N=C/c1ccccc1Cl)N1CCN(/C(=N\N=C\c2ccccc2Cl)SP(=O)(OCC)OCC)CC1`, the inhibition at 100 ppm worked out at 70.6% with Colletotrichum falcatum [1], 82.4% in the assay on Fusarium oxysporum [8] and 86.8% with Curvularia pallescens [9]. Moreover, the results for the inhibition at 1000 ppm in the assay on Fusarium oxysporum [2], in the assay on Curvularia pallescens [5] and in the assay with Colletotrichum falcatum [6] were 100%, 88.2% and 85.6%, respectively. Besides, the inhibition at 10 ppm in the assay with Colletotrichum falcatum [3] turned out to be 55.2%; in the assay with Curvularia pallescens [4], 47.7%; in the assay with Fusarium oxysporum [7], 56.8%.

As to `S=C(N/N=C/c1ccc(Cl)cc1)N1CCN(C(=S)N/N=C/c2ccc(Cl)cc2)CC1`, the inhibition at 100 ppm in the assay on Colletotrichum falcatum [1] was 35.4%; in the assay with Fusarium oxysporum [8] it was 41.6%; in the assay with Curvularia pallescens [9], 49.2%. In addition, the inhibition at 1000 ppm in the assay with Fusarium oxysporum [2] was 64.8%; in the assay with Curvularia pallescens [5] it was 68.4%; in the assay on Colletotrichum falcatum [6], 68.2%. The inhibition at 10 ppm was found to be 24.8% with Colletotrichum falcatum [3], 38.5% in the assay with Curvularia pallescens [4] and 28.7% in the assay on Fusarium oxysporum [7].

What is called MIC is the lowest concentration that inhibits growth of the organism. As to `CCOP(=O)(OCC)S/C(=N/N=C/c1ccc(Cl)cc1)N1CCN(/C(=N\N=C\c2ccc(Cl)cc2)SP(=O)(OCC)OCC)CC1`, the inhibition at 100 ppm with Colletotrichum falcatum [1] stood at 72.8%; in the assay with Fusarium oxysporum [8], 76.2%; with Curvularia pallescens [9] it was 88.2%. Besides, the inhibition at 1000 ppm with Fusarium oxysporum [2], with Curvularia pallescens [5] and in the assay on Colletotrichum falcatum [6] was 100% in each case. The minimal inhibitory concentration (MIC) with Fusarium oxysporum [10], in the assay on Curvularia pallescens [11] and with Colletotrichum falcatum [12] was 1000 µg/mL (≈ 1.33 mM) in each case. The inhibition at 10 ppm in the assay on Colletotrichum falcatum [3] was found to be 42.5%; with Curvularia pallescens [4], 66.6%; with Fusarium oxysporum [7], 37.8%.

For the compound `S=C(N/N=C/c1ccccc1)N1CCN(C(=S)N/N=C/c2ccccc2)CC1`, the inhibition at 100 ppm is 28.9% in the assay on Colletotrichum falcatum [1], 25.6% with Fusarium oxysporum [8] and 32.1% in the assay with Curvularia pallescens [9]. In addition, the inhibition at 1000 ppm in the assay with Fusarium oxysporum [2] was 48.8%; in the assay with Curvularia pallescens [5], 57.4%; with Colletotrichum falcatum [6], 53.6%. The figures for the inhibition at 10 ppm in the assay with Colletotrichum falcatum [3], with Curvularia pallescens [4] and in the assay with Fusarium oxysporum [7] were 14.1%, 20.6% and 14.3%, respectively.

Regarding `CCOP(=O)(OCC)S/C(=N/N=C/c1ccccc1)N1CCN(/C(=N\N=C\c2ccccc2)SP(=O)(OCC)OCC)CC1`, the inhibition at 100 ppm stood at 40.2% in the assay with Colletotrichum falcatum [1], 35.6% in the assay with Fusarium oxysporum [8] and 49.5% with Curvularia pallescens [9]. Moreover, the inhibition at 1000 ppm amounted to 66.5% in the assay with Fusarium oxysporum [2], 75% in the assay with Curvularia pallescens [5] and 73.4% in the assay on Colletotrichum falcatum [6]. In addition, the values for the inhibition at 10 ppm in the assay on Colletotrichum falcatum [3], with Curvularia pallescens [4] and in the assay on Fusarium oxysporum [7] were 25.8%, 32.8% and 24.8%, respectively.

As for `COc1ccc(/C=N/NC(=S)N2CCN(C(=S)N/N=C/c3ccc(OC)cc3)CC2)cc1`, the inhibition at 100 ppm in the assay on Colletotrichum falcatum [1] was found to be 37.6%; in the assay on Fusarium oxysporum [8], 40.2%; in the assay with Curvularia pallescens [9], 45.8%. In addition, the inhibition at 1000 ppm in the assay with Fusarium oxysporum [2] was found to be 66.8%; in the assay on Curvularia pallescens [5] it was 67.2%; in the assay on Colletotrichum falcatum [6], 65.9%. The inhibition at 10 ppm came to 22.1% in the assay with Colletotrichum falcatum [3], 28.6% in the assay with Curvularia pallescens [4] and 35.3% in the assay on Fusarium oxysporum [7].

For `CCOP(=O)(OCC)S/C(=N/N=C/c1ccc(OC)cc1)N1CCN(/C(=N\N=C\c2ccc(OC)cc2)SP(=O)(OCC)OCC)CC1`, the inhibition at 100 ppm came to 58.6% with Colletotrichum falcatum [1], 70.6% in the assay with Fusarium oxysporum [8] and 80.5% in the assay with Curvularia pallescens [9]. Further, the inhibition at 1000 ppm with Fusarium oxysporum [2], with Curvularia pallescens [5] and in the assay with Colletotrichum falcatum [6] was 100% in each case. Besides, the MIC with Fusarium oxysporum [10], in the assay on Curvularia pallescens [11] and in the assay with Colletotrichum falcatum [12] was 1000 µg/mL (≈ 1.35 mM) throughout. The inhibition at 10 ppm in the assay on Colletotrichum falcatum [3] turned out to be 36.4%; in the assay on Curvularia pallescens [4] it was 42.2%; in the assay with Fusarium oxysporum [7] it was 53.2%.

Turning to `O=[N+]([O-])c1ccc(/C=N/NC(=S)N2CCN(C(=S)N/N=C/c3ccc([N+](=O)[O-])cc3)CC2)cc1`, the inhibition at 100 ppm was found to be 24.3% in the assay with Colletotrichum falcatum [1], 23.9% with Fusarium oxysporum [8] and 31.1% in the assay with Curvularia pallescens [9]. Besides, the inhibition at 1000 ppm with Fusarium oxysporum [2] stood at 44.8%; with Curvularia pallescens [5] it was 59.6%; in the assay on Colletotrichum falcatum [6] it was 46.6%. The inhibition at 10 ppm in the assay with Colletotrichum falcatum [3] came to 11.6%; with Curvularia pallescens [4], 22.7%; with Fusarium oxysporum [7], 16.2%.

For `COC(=O)Nc1nc2ccccc2[nH]1` [CARBENDAZIM], the MIC in the assay on Fusarium oxysporum [10] was 3000 µg/mL (≈ 15.7 mM); in the assay on Curvularia pallescens [11] it was 4000 µg/mL (≈ 20.9 mM); in the assay on Colletotrichum falcatum [12] it was 4000 µg/mL (≈ 20.9 mM).

Turning to `COC(=O)NC(=S)Nc1ccccc1NC(=S)NC(=O)OC` [THIOPHANATE METHYL], the MIC in the assay with Fusarium oxysporum [10], in the assay on Curvularia pallescens [11] and in the assay with Colletotrichum falcatum [12] was 4000 µg/mL (≈ 11.7 mM) throughout.
